Test results reported in ChEMBL document CHEMBL1143821, “Fatty acyl benzamido antibacterials based on inhibition of DnaK-catalyzed protein folding” (J Biol Chem, 2007).
pIC50, pKd: −log10 of the molar value. Values after ≈ are worked out from the molar mass of the structure shown. Active and inactive are the calls of the source. No cut-off for these calls is given here.

Key:
[1] = system: Escherichia coli; assay: Antimicrobial activity against Escherichia coli MC4100 at 42 degC; assay type: functional
How it was run: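 Liquid growth inhibition in Mueller-Hinton medium, run in triplicate. Compound was dissolved in ethanol/10 mM potassium phosphate pH 7.8, and its concentration was set by absorbance at 236 nm. Varying concentrations were added to mid-log E. coli MC4100 and incubated 24 h at 42 °C, then plated at 37 °C overnight for CFU. MIC = concentration giving 99.9% growth inhibition (NCCLS).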

[2] = Inhibition of Escherichia coli MC4100 DnaK assessed as effect on luciferase refolding
How it was run: (§1)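 Firefly luciferase was denatured 1 h at 10 °C in 6.0 M guanidinium chloride with 5 mM DTT, Tris pH 7.4, at 2.08 μM. It was diluted to 10.4 nM into MOPS pH 7.8 buffer with 1 mM ATP, 5 mM MgCl2, 436 nM DnaK, 160 nM DnaJ and 436 nM GrpE, preincubated 10 min with compound, at 10 °C and 30 °C. Activity was read by luminescence after 1 h. IC50 from a one-site competition fit.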

[3] = Toxicity against human erythrocytes assessed as hemolytic activity; assay type: cell-based, Erythrocyte
How it was run: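 Human erythrocytes were washed in Tris-buffered saline pH 7.4. Cells at 2.5×10^8 cells/ml were exposed to 3.1–50 μg/ml compound for 30 min at 42 °C with gentle shaking, chilled, and centrifuged. Hemoglobin in the supernatant was read at 550 nm after 10-fold dilution in 0.5% NH4OH. Saponin 100 mg/liter = 100%, phosphate buffer = 0%. EC50 from dose-response curves.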

[4] = system: Escherichia coli; assay: Increase in transcriptional activity of heat shock inducible rpoDPhs promoter of sigma32 gene in Escherichia coli MC4100 at 200 uM assessed as beta galactosidase activity after 12 hrs at 42 degC; assay type: functional
[5] = system: Escherichia coli; assay: Effect on membrane permeability of Escherichia coli MC4100 assessed as beta lactamase activity in medium at 25 degC; assay type: functional
How it was run: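 Cells were grown with 200 μM compound for 24 h. β-Lactamase activity released to the medium was compared with total activity.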

[6] = system: Escherichia coli; assay: Increase in transcriptional activity of heat shock inducible pGroESL promoter of sigma32 gene in Escherichia coli MC4100 at 200 uM assessed as beta galactosidase activity after 12 hrs at 42 degC; assay type: functional
[7] = Displacement of sigma32 derived peptide from Escherichia coli MC4100 DnaK
[8] = system: Escherichia coli; assay: Inhibition of Escherichia coli MC4100 DnaK-reduced carboxymethylated lactalbumin complex up to 500 uM
[9] = system: Escherichia coli; assay: Antimicrobial activity against Escherichia coli MC4100 delta-tig at 30 degC; assay type: functional
[10] = system: Escherichia coli; assay: Inhibition of ATPase activity of Escherichia coli MC4100 DnaK at 150 uM
How it was run: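 Steady-state ATPase assay. 1 µM DnaK preincubated with 150 µM inhibitor for 10 min at 30 °C. Reaction started with 330 µM ATP and followed for at least 10 min.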

[11] = system: Escherichia coli; assay: Increase in transcriptional activity of heat shock inducible PhtrL-lacZ promoter of sigma32 gene in Escherichia coli MC4100 at 200 uM assessed as beta galactosidase activity after 12 hrs at 42 degC; assay type: functional, organism-based
[12] = system: Escherichia coli; assay: Antimicrobial activity against Escherichia coli MC4100 at 30 degC; assay type: functional
[13] = system: Escherichia coli; assay: Binding affinity to DnaK in Escherichia coli MC4100 at 0.7 mM by pull-down assay
How it was run: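 MC4100 grown overnight in LB at 42 °C and lysed by sonication. Lysate incubated 1 h at room temperature with 0.7 mM biotinylated inhibitor in buffer C (20 mM Tris/HCl pH 7.5, 50 mM KCl, 1 mM MgCl2). BSA-blocked streptavidin beads then added for a further 1 h. Beads washed twice; bound protein eluted with 1.92 mM (final) non-biotinylated parent inhibitor. Read by SDS-PAGE and anti-DnaK immunoblot.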

[14] = system: Escherichia coli; assay: Increase heat shock-induced protein aggregation in wild type Escherichia coli MC4100; assay type: functional, organism-based
How it was run: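 Wild-type MC4100 was grown at 30 °C to mid-exponential phase, exposed 15 min to compound (0.13 or 0.066 mg/ml), heat-shocked 30 min at 45 °C, then recovered 3 h at 30 °C. The Nonidet P-40-insoluble aggregated protein fraction was isolated by lysozyme/sonication lysis and differential centrifugation, then run on 12.5% SDS-PAGE with Coomassie stain, equal cell numbers per lane. ΔdnaK cells were the reference.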

[15] = system: Escherichia coli; assay: Activation of Escherichia coli MC4100 RNA polymerase at 200 uM by transcription assay
How it was run: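 In vitro transcription of small circular single-strand DNA universal templates by purified E. coli RNA polymerase core enzyme, run per the kit manufacturer's protocol.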

[16] = Inhibition of secondary amide peptide bond cis/trans isomerase activity of Escherichia coli MC4100 DnaK/DnaJ/GrpE assessed as luciferase refolding; how it was run: as §1
[17] = Inhibition of secondary amide peptide bond cis/trans isomerase activity of Escherichia coli MC4100 DnaK assessed as RNase T1P39A refolding assay
[18] = system: Escherichia coli; assay: Antimicrobial activity against Escherichia coli MC4100 up to 1.4 mg/ml at 37 degC; assay type: functional, organism-based
[19] = system: Escherichia coli; assay: Induction of heat shock response in Escherichia coli MC4100 at 30 degC; assay type: functional, organism-based
[20] = system: Escherichia coli; assay: Increase in transcriptional activity of heat shock inducible PhtrP-lacZ promoter of sigma32 gene in Escherichia coli MC4100 at 200 uM assessed as beta galactosidase activity after 12 hrs at 42 degC; assay type: functional, organism-based
[21] = system: Escherichia coli; assay: Inhibition of IPTG-induced thermotolerance in heat shocked Escherichia coli MC4100 expressing delta-DnaK at 1.35 mM; assay type: functional, organism-based
How it was run: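 E. coli MC4100 ΔdnaK pTrc99A-DnaK was grown at 30 °C in Terrific Broth and induced 1 h with 0–1.0 mM IPTG. Cells were heat-shocked 210 s at 57 °C with 1.35 mM compound added just before, then iced 2 min. Serial dilutions were spotted on LB with marker and IPTG and grown 12 h at 30 °C. DnaK levels were checked by immunoblot.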

[22] = system: Escherichia coli; assay: Inhibition of Escherichia coli MC4100 DnaK-reduced carboxymethylated lactalbumin complex at >25 uM

Row | MIC [1] | IC50 [2] | Structure (SMILES) | EC50 [3] | other results
1 | 180 µg/mL (≈ 358 µM) | 1.2 µg/mL (≈ 2.39 µM) | CCCCCCCCCCCCCCCC(=O)NCc1ccc(C(=O)N[C@H](C(=O)O)[C@@H](C)CC)cc1 | 50 µg/mL (≈ 99.5 µM) | –
2 | 1000 µg/mL (≈ 2760 µM) | > 400 µg/mL | CCCCCC(=O)NCc1ccc(C(=O)N[C@H](C(=O)O)[C@@H](C)CC)cc1 | > 1500 µg/mL | Activity [4]: inactive; Activity [5]: 3.68%; Activity [6]: inactive
3 | 630 µg/mL (≈ 1330 µM) | 0.75 µg/mL (≈ 1.59 µM) | CCCC/C=C\CCCCCCCC(=O)NCc1ccc(C(=O)N[C@H](C(=O)O)[C@@H](C)CC)cc1 | 350 µg/mL (≈ 740 µM) | –
4 | 1200 µg/mL (≈ 2530 µM) | 6.1 µg/mL (≈ 12.9 µM) | CCCCCCCCCCCCCC(=O)NCc1ccc(C(=O)N[C@H](C(N)=O)[C@@H](C)CC)cc1 | 100 µg/mL (≈ 211 µM) | –
5 | > 2000 µg/mL | 7 µg/mL (≈ 14.7 µM) | CCCCCCCCCCCCCC(=O)NCc1cccc(C(=O)N[C@H](C(=O)O)[C@@H](C)CC)c1 | 84 µg/mL (≈ 177 µM) | –
6 | 2800 µg/mL (≈ 5720 µM) | 11.5 µg/mL (≈ 23.5 µM) | CCCCCCCCCCCCCC(=O)NCc1ccc(C(=O)N[C@@H](CCC(N)=O)C(=O)O)cc1 | 520 µg/mL (≈ 1060 µM) | –
7 | 100 µg/mL (≈ 210 µM) | 4.6 µg/mL (≈ 9.67 µM) | CCCCCCCCCCCCCC(=O)NCc1ccc(C(=O)N[C@@H](CC(N)=O)C(=O)O)cc1 | > 10 µg/mL | –
8 | 3100 µg/mL (≈ 5840 µM) | 2.3 µg/mL (≈ 4.33 µM) | CCCCCCCCCCCCCCCCCC(=O)NCc1ccc(C(=O)N[C@H](C(=O)O)[C@@H](C)CC)cc1 | 30 µg/mL (≈ 56.5 µM) | –
9 | 1200 µg/mL (≈ 2360 µM) | 3.9 µg/mL (≈ 7.67 µM) | CCCCCCCCCCCCCC(=O)NCc1ccc(C(=O)N[C@@H](Cc2ccccc2)C(=O)O)cc1 | > 200 µg/mL | –
10 | 380 µg/mL (≈ 801 µM) | 4.9 µg/mL (≈ 10.3 µM) | CCCCCCCCCCCCCC(=O)NCc1ccc(C(=O)N[C@H](C(=O)O)[C@@H](C)CC)cc1 | 66 µg/mL (≈ 139 µM) | pIC50 [7]: 4.54; pKd [7]: 5.59; Activity [8]: inactive; MIC [9]: 860 µg/mL (≈ 1810 µM); Activity [10]: inactive; Activity [11]: inactive; MIC [12]: ≥ 5000 µg/mL; Activity [13]: Active; Activity [14]: Active; Activity [15]: inactive; pIC50 [16]: 5.02; pIC50 [17]: 5.57; Fold change [4]: 2; Activity [5]: 0.89%; Activity [18]: inactive; Activity [19]: inactive; Fold change [6]: 2; Activity [20]: inactive; Activity [21]: Active
11 | > 500 µg/mL | 5.5 µg/mL (≈ 13.1 µM) | CCCCCCCCCCCCCC(=O)NCc1ccc(C(=O)NCC(=O)O)cc1 | > 50 µg/mL | –
12 | 1300 µg/mL (≈ 2600 µM) | 3.6 µg/mL (≈ 7.19 µM) | CCCCCC/C=C\CCCCCCCC(=O)NCc1ccc(C(=O)N[C@H](C(=O)O)[C@@H](C)CC)cc1 | 250 µg/mL (≈ 499 µM) | –
13 | > 60 µg/mL | 1.1 µg/mL (≈ 2.39 µM) | CCCCCCCCCCCCCC(=O)Nc1ccc(C(=O)N[C@H](C(=O)O)[C@@H](C)CC)cc1 | > 10 µg/mL | –
14 | – | – | CC(C)C[C@H](NC(=O)[C@H](CC(C)C)NC(=O)[C@H](CCCNC(=N)N)NC(=O)[C@@H](N)CC(N)=O)C(=O)N[C@@H](CC(C)C)C(=O)N[C@H](C(=O)NCC(=O)O)[C@@H](C)O | – | Activity [22]: Active; pIC50 [7]: 5.89
15 | 640 µg/mL (≈ 1310 µM) | 2.6 µg/mL (≈ 5.32 µM) | CCCCCCCCCCCCCC(=O)NCCc1ccc(C(=O)N[C@H](C(=O)O)[C@@H](C)CC)cc1 | 35 µg/mL (≈ 71.6 µM) | –
16 | 280 µg/mL (≈ 777 µM) | 35.9 µg/mL (≈ 99.6 µM) | CC/C=C/CC(=O)NCc1ccc(C(=O)N[C@H](C(=O)O)[C@@H](C)CC)cc1 | > 1500 µg/mL | –
17 | 490 µg/mL (≈ 1170 µM) | 40.4 µg/mL (≈ 96.5 µM) | CCCCCCCCCC(=O)NCc1ccc(C(=O)N[C@H](C(=O)O)[C@@H](C)CC)cc1 | > 1000 µg/mL | –
18 | 650 µg/mL (≈ 1460 µM) | 1.9 µg/mL (≈ 4.25 µM) | CCCCCCCCCCCC(=O)NCc1ccc(C(=O)N[C@H](C(=O)O)[C@@H](C)CC)cc1 | 400 µg/mL (≈ 896 µM) | –
19 | 14 µg/mL (≈ 40.1 µM) | – | CC1(C)S[C@@H]2[C@H](NC(=O)[C@H](N)c3ccccc3)C(=O)N2[C@H]1C(=O)O [AMPICILLIN] | – | –
